One assay has as its target Histone deacetylase 1 (Homo sapiens, UniProt Q13547). As to the kind of experiment: Inhibition of recombinant human HDAC1 using Boc-L-Lys(acetyl)-MCA as substrate by fluorogenic enzymatic assay.
The target of assay [1] is T1, Histone deacetylase-like amidohydrolase (Alcaligenes sp. (strain DSM 11172) (Bordetella sp. (strain FB188)), UniProt Q70I53).
T1 sequence (Q70I53 whole entry): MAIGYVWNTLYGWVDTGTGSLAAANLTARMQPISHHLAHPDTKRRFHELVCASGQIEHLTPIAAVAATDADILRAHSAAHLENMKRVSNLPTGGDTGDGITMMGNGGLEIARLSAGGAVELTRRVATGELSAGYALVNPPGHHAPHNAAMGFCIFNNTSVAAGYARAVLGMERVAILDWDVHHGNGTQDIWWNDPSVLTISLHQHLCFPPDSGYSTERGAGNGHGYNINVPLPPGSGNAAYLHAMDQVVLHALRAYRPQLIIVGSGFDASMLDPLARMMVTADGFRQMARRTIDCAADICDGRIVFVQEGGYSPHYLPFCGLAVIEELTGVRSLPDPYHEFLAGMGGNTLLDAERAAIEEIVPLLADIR
As to the kind of experiment: Inhibition of Bordetella FB188 HDAH using Boc-L-Lys(acetyl)-MCA as substrate by fluorogenic enzymatic assay.

The target of assay [2] is T2, Protein deacetylase HDAC6 (Homo sapiens, UniProt Q9UBN7).
T2 sequence (Q9UBN7 whole entry): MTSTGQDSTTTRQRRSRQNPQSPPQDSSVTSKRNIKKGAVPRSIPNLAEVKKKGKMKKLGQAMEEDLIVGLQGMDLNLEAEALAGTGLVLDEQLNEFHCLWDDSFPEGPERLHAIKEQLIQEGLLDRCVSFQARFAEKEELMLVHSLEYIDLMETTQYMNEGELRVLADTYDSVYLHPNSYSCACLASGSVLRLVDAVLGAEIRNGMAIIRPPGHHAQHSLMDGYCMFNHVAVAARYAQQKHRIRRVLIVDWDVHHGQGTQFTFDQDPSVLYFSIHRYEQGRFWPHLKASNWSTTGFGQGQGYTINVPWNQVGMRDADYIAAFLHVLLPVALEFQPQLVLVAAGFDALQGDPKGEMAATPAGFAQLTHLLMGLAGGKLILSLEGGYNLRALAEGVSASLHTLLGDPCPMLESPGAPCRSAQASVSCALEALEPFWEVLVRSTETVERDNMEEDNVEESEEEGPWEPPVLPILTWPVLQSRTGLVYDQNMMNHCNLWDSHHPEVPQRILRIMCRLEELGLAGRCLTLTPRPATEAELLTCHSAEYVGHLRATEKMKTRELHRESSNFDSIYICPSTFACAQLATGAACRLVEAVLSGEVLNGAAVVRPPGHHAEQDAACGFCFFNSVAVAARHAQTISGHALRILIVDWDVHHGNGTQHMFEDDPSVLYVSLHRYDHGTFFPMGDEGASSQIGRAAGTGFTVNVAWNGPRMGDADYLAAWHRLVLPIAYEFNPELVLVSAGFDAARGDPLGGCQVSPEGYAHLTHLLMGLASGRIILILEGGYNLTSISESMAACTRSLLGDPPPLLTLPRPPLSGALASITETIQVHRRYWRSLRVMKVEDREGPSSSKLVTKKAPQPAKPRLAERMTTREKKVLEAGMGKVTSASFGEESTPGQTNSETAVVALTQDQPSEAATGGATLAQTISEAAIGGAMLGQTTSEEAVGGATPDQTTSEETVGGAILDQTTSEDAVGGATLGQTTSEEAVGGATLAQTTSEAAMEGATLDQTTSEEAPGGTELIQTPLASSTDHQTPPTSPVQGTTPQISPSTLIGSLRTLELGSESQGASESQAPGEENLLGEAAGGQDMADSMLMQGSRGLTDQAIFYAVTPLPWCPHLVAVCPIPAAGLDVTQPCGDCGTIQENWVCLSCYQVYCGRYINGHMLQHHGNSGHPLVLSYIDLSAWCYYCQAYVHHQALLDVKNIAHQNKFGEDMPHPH
As to the kind of experiment: Inhibition of recombinant human HDAC6 using Boc-L-Lys(acetyl)-MCA as substrate by fluorogenic enzymatic assay.

For the next assay, the target named is T3, Histone deacetylase 8 (Homo sapiens, UniProt Q9BY41).
T3 sequence (Q9BY41 whole entry): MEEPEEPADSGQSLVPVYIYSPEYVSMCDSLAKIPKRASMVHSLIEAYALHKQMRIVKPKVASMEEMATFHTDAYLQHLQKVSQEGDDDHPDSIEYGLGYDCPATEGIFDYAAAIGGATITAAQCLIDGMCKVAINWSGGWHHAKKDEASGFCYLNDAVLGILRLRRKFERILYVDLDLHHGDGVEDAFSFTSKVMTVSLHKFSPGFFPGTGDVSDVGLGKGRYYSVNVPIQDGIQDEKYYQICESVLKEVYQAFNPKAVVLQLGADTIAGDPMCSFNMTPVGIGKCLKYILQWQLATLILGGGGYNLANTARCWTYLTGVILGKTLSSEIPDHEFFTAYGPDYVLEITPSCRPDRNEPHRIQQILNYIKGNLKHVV
As to the kind of experiment: Inhibition of recombinant human HDAC8 using Boc-L-Lys(trifluoroacetyl)-MCA as substrate by fluorogenic enzymatic assay.

The target in another assay is T4, Histone deacetylase 7 (Homo sapiens, UniProt Q8WUI4).
T4 sequence (Q8WUI4 whole entry): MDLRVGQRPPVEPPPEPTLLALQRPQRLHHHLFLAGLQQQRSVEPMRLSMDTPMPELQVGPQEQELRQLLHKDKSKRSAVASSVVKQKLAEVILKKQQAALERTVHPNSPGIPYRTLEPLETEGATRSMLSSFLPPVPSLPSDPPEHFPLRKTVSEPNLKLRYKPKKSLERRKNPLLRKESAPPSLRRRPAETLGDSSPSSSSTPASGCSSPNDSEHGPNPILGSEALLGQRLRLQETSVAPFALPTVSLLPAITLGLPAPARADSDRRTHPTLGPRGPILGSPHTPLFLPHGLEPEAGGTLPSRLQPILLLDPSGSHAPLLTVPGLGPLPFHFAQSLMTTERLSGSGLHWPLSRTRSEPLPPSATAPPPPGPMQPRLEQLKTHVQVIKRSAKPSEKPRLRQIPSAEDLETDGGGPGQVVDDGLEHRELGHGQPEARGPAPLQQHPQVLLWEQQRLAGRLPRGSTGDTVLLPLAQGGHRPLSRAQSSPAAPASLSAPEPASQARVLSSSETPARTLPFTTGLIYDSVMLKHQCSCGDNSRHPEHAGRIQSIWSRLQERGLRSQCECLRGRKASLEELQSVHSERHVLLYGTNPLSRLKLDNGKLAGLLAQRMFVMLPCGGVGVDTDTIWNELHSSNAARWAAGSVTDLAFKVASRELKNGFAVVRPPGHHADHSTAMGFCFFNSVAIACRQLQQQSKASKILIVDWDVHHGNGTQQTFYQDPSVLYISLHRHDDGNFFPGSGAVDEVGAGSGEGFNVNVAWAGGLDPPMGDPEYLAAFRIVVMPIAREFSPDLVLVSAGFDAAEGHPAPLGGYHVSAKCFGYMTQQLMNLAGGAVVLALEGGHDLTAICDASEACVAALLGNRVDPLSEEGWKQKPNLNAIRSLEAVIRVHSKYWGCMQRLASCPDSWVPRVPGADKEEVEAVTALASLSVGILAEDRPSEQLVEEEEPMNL
As to the kind of experiment: Inhibition of recombinant human HDAC7 using Boc-L-Lys(trifluoroacetyl)-MCA as substrate by fluorogenic enzymatic assay.

In assay [3] the target is Histone deacetylase. The assay is described as follows: Inhibition of HDAC in human K562 cells using Boc-L-Lys(acetyl)-MCA as substrate by fluorogenic cellular assay. Type of assay: cell-based. An outline of the steps:
(§1)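 K562 cells were grown in RPMI with 10% FCS, L-glutamine and gentamycin, then pelleted. Lysis in 50 mM Tris–HCl pH 8.5, 1 M NaCl, 1 mM MgCl₂, Triton X-100 (up to 5× pellet volume), 2 h at 37 °C. The diluted lysate replaces recombinant enzyme in the two-step fluorogenic trypsin-coupled assay with substrate at 20 µM final. Read-out is AMC fluorescence (ex 390, em 460 nm), giving IC50.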

Assay [4] addresses Histone deacetylase. The assay is described as follows: Inhibition of HDAC in human K562 cells using Boc-L-Lys(trifluoroacetyl)-MCA as substrate by fluorogenic cellular assay. Type of assay: cell-based. An outline of the steps:
as §1

As a reminder, the Kd is a measure of binding affinity in units of concentration. The IC50 is the point on the concentration scale where inhibition reaches its midpoint.

Bounds are passed on as bounds.

Sequence of Histone deacetylase 1 (Q13547 whole entry): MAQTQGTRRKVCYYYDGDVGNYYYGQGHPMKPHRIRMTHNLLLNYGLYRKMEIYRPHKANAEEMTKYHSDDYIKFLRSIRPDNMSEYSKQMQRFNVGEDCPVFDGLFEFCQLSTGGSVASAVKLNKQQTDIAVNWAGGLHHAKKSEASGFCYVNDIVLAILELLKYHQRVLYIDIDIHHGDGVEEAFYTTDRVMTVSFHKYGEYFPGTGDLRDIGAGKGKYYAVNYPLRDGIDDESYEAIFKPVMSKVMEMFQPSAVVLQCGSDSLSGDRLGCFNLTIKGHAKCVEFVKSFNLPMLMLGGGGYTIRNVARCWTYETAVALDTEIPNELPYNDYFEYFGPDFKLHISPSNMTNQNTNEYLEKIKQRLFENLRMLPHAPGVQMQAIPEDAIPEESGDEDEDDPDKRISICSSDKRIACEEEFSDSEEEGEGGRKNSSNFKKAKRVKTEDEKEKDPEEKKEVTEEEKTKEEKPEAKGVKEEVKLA

Take `O=C(NO)C(F)(F)C(F)(F)C(F)(F)C(F)(F)C(F)(F)C(F)(F)C(=O)Nc1ccc2cc3ccccc3cc2c1`: the Kd is 65 µM at Histone deacetylase 1; 9.1 µM in assay [1]; 11 µM in assay [2]; 60 µM at Histone deacetylase 8; 38 µM on Histone deacetylase 7.
Taken in the same sequence, the figures for `O=C(NO)C(F)(F)C(F)(F)C(F)(F)C(F)(F)C(F)(F)C(F)(F)C(=O)Nc1ccc(-c2ccccc2)cc1` were 31 µM, 8.8 µM, 49 µM, 57 µM and 14 µM.
Taken in the same sequence, the figures for `N#Cc1ccc(NC(=O)C(F)(F)C(F)(F)C(F)(F)C(F)(F)C(F)(F)C(F)(F)C(=O)NO)cc1` were 18 µM, 0.23 µM, 71 µM, 35 µM and 32 µM.
In the case of `CCc1cccc(NC(=O)C(F)(F)C(F)(F)C(F)(F)C(F)(F)C(F)(F)C(F)(F)C(=O)NO)c1`, the Kd at Histone deacetylase 1 is 16 µM; in assay [1], 0.19 µM; in assay [2] it was 1.3 µM; at Histone deacetylase 8, 13 µM; on Histone deacetylase 7 it was 3 µM. For the same molecule, the IC50 against Histone deacetylase [3] was greater than 50 µM; against Histone deacetylase [4] it was 42 µM.
`O=C(NO)C(F)(F)C(F)(F)C(F)(F)C(F)(F)C(F)(F)C(F)(F)C(=O)Nc1cc2ccccc2c2ccccc12`: the Kd on Histone deacetylase 1 turned out to be 18 µM; in assay [1], 0.29 µM; in assay [2] it was 10 µM; at Histone deacetylase 8, 5.3 µM; at Histone deacetylase 7, 11 µM.
Taken in the same sequence, the figures for `O=C(NO)C(F)(F)C(F)(F)C(F)(F)C(F)(F)C(F)(F)C(F)(F)C(=O)Nc1ccc(-c2cn(-c3ccccc3)nn2)cc1` were greater than 100 µM, 7 µM, 8.2 µM, greater than 100 µM and 30 µM.
For `O=C(NO)C(F)(F)C(F)(F)C(F)(F)C(F)(F)C(F)(F)C(F)(F)C(=O)Nc1ccc(Cl)cc1` the same measures were 12 µM, 0.21 µM, 23 µM, 35 µM and 19 µM.
Consider `CC(=O)Nc1ccc(NC(=O)C(F)(F)C(F)(F)C(F)(F)C(F)(F)C(F)(F)C(F)(F)C(=O)NO)cc1`, for which the dissociation constant Kd came out at 18 µM at Histone deacetylase 1; 1.3 µM in assay [1]; 9.2 µM in assay [2]; 36 µM at Histone deacetylase 8; 13 µM on Histone deacetylase 7. In addition, the IC50 at Histone deacetylase [3] and against Histone deacetylase [4] was greater than 50 µM in each case.
For the molecule `O=C(NO)C(F)(F)C(F)(F)C(F)(F)C(F)(F)C(F)(F)C(F)(F)C(=O)Nc1ccc(-c2cnnn2-c2ccccc2)cc1`, the Kd was 66 µM on Histone deacetylase 1; 4.5 µM in assay [1]; 47 µM in assay [2]; greater than 100 µM at Histone deacetylase 8; 12 µM at Histone deacetylase 7.
With `O=C(NO)C(F)(F)C(F)(F)C(F)(F)C(F)(F)C(F)(F)C(F)(F)C(=O)Nc1ccc2ccccc2c1`, the Kd at Histone deacetylase 1 was found to be 12 µM; in assay [1], 0.16 µM; in assay [2], 6.8 µM; on Histone deacetylase 8, 49 µM; on Histone deacetylase 7, 11 µM. Moreover, the IC50 was greater than 50 µM against Histone deacetylase [3] and 45 µM at Histone deacetylase [4].
`O=C(Nc1ccccc1)C(F)(F)C(F)(F)C(F)(F)C(F)(F)C(F)(F)C(F)(F)C(=O)Nc1ccccc1`: the Kd at Histone deacetylase 1 is greater than 100 µM; in assay [1], 27 µM; in assay [2] it was greater than 100 µM; on Histone deacetylase 8, greater than 100 µM; at Histone deacetylase 7, greater than 100 µM.
As to `O=C(NO)C(F)(F)C(F)(F)C(F)(F)C(F)(F)C(F)(F)C(F)(F)C(=O)Nc1cccc(-c2ccccc2)c1`, the Kd at Histone deacetylase 1 stood at 30 µM; in assay [1], 0.45 µM; in assay [2], 15 µM; on Histone deacetylase 8, 60 µM; on Histone deacetylase 7, 14 µM.
For `O=C(NO)C(F)(F)C(F)(F)C(F)(F)C(F)(F)C(F)(F)C(F)(F)C(=O)Nc1cccc2ccccc12` the same measures were 29 µM, 0.37 µM, 32 µM, 19 µM and 20 µM.
For `O=C(NO)C(F)(F)C(F)(F)C(F)(F)C(F)(F)C(F)(F)C(F)(F)C(=O)Nc1ccc2ccc3cccc4ccc1c2c34` the same measures were 22 µM, 0.6 µM, 17 µM, 47 µM and 75 µM.
For `Cc1ccc(NC(=O)C(F)(F)C(F)(F)C(F)(F)C(F)(F)C(F)(F)C(F)(F)C(=O)NO)cc1` the same measures were 14 µM, 0.27 µM, greater than 100 µM, 34 µM and 52 µM.

Values taken from ChEMBL document CHEMBL1932952, “Synthesis and biochemical analysis of 2,2,3,3,4,4,5,5,6,6,7,7-dodecafluoro-N-hydroxy-octanediamides as inhibitors of human histone deacetylases” (Bioorg Med Chem, 2012).
